How the values were obtained:
[1] = Metabolic stability in CD-1 mouse microsomes assessed as compound remaining after 40 mins LC-MS/MS analysis; type: ADME, Microsome; details: read-out: Activity
Summary of the method: (§1)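 Mouse liver microsomes, mixed gender, at 37 °C for 40 min; propranolol control. Reports t1/2, intrinsic clearance and % intact compound remaining at 40 min.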

[2] = system: Klebsiella pneumoniae; test: Antimicrobial activity against blaVIM-4-producing multidrug-resistant Klebsiella pneumoniae VA-416/02 clinical isolate assessed as meropenem MIC at 32 ug/ml by broth microdilution method (reference value: […] ug/ml); type: functional; details: dose 32 µg/ml
Summary of the method: (§2)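 Inoculum was 5×10^4 CFU/well. Each inhibitor was present at a fixed 32 μg/mL, and MICs were also taken without inhibitor.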

[3] = Metabolic stability in CD-1 mouse microsomes assessed as intrinsic clearance at 37 degC by LC-MS/MS analysis; type: ADME, Microsome; details: for microsomal CLint: CD-1, mouse; for Stability: mouse; summary of the method: as §1
[4] = Inhibition of bacterial VIM-2 (unknown origin) expressed in Escherichia coli EXPRESS BL21(DE3) assessed as inhibition constant by measuring rate of substrate hydrolysis by UV-visible spectrophotometry; design: species or system Bacteria
Summary of the method: (§3)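 Reporter-substrate assay with purified MBL (1–70 nM final) in 50 mM HEPES pH 7.5 at 30 °C. […] Inhibitor 0.5–1000 μM final. Ki derived from the v0/vi vs [I] slope assuming competitive inhibition, or from a Dixon plot. Ki given when inhibition >70%, otherwise % inhibition at 100 μM. Triplicate.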

[5] = Inhibition of bacterial VIM-4 (unknown origin) expressed in Escherichia coli EXPRESS BL21(DE3) assessed as inhibition constant by measuring rate of substrate hydrolysis by UV-visible spectrophotometry; design: species or system Bacteria; summary of the method: as §3
[6] = system: Escherichia coli; test: Antimicrobial activity against blaNDM-1-producing multidrug-resistant Escherichia coli SI-004 clinical isolate assessed as meropenem MIC at 32 ug/ml by broth microdilution method (reference value: 64 ug/ml)
[7] = Plasma protein binding in CD-1 mouse plasma measured after 4 hrs by LC-MS/MS analysis; type: ADME, cell-free; details: read-out: PPB (converted)
Summary of the method: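 Binding to mouse plasma proteins (mixed gender) measured; diclofenac as control.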

[8] = system: Klebsiella pneumoniae; test: Antimicrobial activity against blaVIM-1-producing multidrug-resistant Klebsiella pneumoniae K47-25 clinical isolate assessed as meropenem MIC at 32 ug/ml by broth microdilution method (reference value: […] ug/ml); type: functional; details: dose 32 µg/ml; summary of the method: as §2
[9] = molecular target: T1, Insulin-degrading enzyme (Homo sapiens, UniProt P14735); test: Inhibition of recombinant human IDE using ATTO 655-Cys-Lys-Leu-Val-Phe-Phe-Ala-Glu-Asp-Trp as substrate measured after 45 mins by fluorescence assay
T1 sequence (P14735 whole entry): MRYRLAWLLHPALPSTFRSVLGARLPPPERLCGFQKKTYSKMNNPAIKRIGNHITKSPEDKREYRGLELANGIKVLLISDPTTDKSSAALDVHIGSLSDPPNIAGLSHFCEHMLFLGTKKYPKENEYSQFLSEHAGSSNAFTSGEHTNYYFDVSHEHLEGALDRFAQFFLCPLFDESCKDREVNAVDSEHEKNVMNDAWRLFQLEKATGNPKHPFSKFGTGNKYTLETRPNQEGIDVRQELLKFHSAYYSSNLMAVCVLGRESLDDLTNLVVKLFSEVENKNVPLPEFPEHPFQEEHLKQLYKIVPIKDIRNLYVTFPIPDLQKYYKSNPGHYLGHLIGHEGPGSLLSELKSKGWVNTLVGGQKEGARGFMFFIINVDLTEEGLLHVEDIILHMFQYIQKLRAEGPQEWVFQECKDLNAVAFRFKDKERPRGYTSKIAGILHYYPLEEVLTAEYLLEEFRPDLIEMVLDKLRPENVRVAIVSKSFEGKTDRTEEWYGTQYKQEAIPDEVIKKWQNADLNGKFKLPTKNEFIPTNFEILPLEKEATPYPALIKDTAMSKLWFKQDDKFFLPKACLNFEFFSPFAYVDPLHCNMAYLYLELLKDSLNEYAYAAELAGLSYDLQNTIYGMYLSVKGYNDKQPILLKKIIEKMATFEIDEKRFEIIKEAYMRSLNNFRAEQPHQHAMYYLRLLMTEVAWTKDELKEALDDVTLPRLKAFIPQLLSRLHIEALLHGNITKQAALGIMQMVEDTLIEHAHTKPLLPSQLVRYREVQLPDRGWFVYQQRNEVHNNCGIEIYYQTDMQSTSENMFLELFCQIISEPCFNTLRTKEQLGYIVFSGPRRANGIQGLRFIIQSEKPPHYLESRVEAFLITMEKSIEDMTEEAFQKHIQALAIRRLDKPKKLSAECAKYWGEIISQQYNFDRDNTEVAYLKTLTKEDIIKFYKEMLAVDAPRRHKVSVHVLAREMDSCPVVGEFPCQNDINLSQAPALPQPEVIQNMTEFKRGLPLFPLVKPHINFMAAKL

[10] = molecular target: T2, Endoplasmic reticulum aminopeptidase 1 (Mus musculus) (UniProt Q9EQH2); test: Inhibition of recombinant mouse ERAAP using fluorogenic substrate H-Leu-AMC at 100 uM relative to control
T2 sequence (whole entry): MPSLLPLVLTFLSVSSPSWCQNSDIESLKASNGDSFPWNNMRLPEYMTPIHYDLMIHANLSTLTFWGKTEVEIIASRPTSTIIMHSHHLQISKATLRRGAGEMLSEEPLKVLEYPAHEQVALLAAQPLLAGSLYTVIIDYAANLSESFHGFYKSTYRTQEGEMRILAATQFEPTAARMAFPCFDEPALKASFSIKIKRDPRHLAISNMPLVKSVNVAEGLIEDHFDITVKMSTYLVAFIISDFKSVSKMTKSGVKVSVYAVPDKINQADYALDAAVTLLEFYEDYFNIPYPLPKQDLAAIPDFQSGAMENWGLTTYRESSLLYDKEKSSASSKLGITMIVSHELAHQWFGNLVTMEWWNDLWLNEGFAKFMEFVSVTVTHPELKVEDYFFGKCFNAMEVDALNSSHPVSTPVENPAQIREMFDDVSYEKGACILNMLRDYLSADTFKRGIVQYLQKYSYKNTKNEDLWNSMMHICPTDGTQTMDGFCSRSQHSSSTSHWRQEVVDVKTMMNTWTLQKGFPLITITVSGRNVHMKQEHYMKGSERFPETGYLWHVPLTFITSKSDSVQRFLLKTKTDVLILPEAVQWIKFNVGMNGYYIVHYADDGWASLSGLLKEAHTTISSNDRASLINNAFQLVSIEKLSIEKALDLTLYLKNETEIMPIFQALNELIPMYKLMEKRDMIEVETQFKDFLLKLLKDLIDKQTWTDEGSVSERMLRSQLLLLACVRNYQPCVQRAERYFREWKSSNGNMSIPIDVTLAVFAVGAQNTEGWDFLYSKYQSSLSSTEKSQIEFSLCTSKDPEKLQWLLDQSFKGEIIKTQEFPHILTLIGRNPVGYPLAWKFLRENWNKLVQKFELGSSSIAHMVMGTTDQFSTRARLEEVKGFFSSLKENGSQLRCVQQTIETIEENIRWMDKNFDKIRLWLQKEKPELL
Summary of the method: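 Mouse ERAAP, H-Leu-AMC substrate; undisclosed in-house control inhibitor. Percent inhibition at 100 μM, one experiment in duplicate.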

Row | SMILES | remaining at 40 min [1] [%] | MIC [2] [µg/mL] | microsomal CLint [3] [µL/min/mg] | Ki [4] [nM] | Ki [5] [nM] | MIC [6] [µg/mL] | fraction unbound at 4 h [7] | MIC [8] [µg/mL] | IC50 [9] [µM] | inhibition [10] [%] | Stability [3]
1 | O=C(O)[C@H](CCn1c(-c2ccccc2)n[nH]c1=S)N(Cc1c[nH]cn1)Cc1c[nH]cn1 | 91.2 | 0.03 | 10.6 | 210 | 230 | 0.06 | 0.45 | 0.06 | 17 | 51 | 
2 | O=C(O)[C@H](CCCn1c(-c2ccccc2)n[nH]c1=S)N(Cc1c[nH]cn1)Cc1c[nH]cn1 |  | 0.03 |  | 410 | 200 | 0.06 | 0.324 | 0.03 | 20 | 51 | Stable
3 | O=C(O)[C@H](CCCn1c(-c2ccc3ccccc3c2)n[nH]c1=S)N(Cc1c[nH]cn1)Cc1c[nH]cn1 |  | 0.03 |  | 110 | 340 | 0.06 | 0.048 | 0.03 | 9.1 | 63 | Stable
4 | Cc1[nH]cnc1CN(Cc1c[nH]cn1)[C@@H](CCCn1c(-c2ccccc2)n[nH]c1=S)C(=O)O | 98.1 | 0.03 | 5.5 | 350 | 420 | 0.06 | 0.377 | 0.06 | 35 | 42 | 
5 | O=C(O)[C@H](CCCn1c(-c2ccccc2)n[nH]c1=S)N(Cc1ccccn1)Cc1ccccn1 | 80.5 | 0.03 | 16.5 | 960 | 760 | 0.06 | 0.313 | 0.06 | 41 | 13 | 
